Experimental data from ChEMBL document CHEMBL4266015, “Scaffold Ranking and Positional Scanning Identify Novel Neurite Outgrowth Promoters with Nanomolar Potency” (2018).

Assays:
Type in all cases: functional, Hippocampal neurone
[1] = Induction of neurite outgrowth in rat hippocampal neurons assessed as neurite total length at 500 ng/ml after 48 hrs relative to control
Method in brief: (§1)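 E18 rat hippocampal neurons were plated on PDL at 1800 cells/well in NbActive4, adhered 2 h, then treated with compound prediluted in medium at 4× final for 48 h. Cells were fixed, stained for βIII-tubulin, imaged and auto-traced. Mean neurite total length is a percentage of DMSO vehicle wells on the same plate. ML-7 was the positive control and plates with Z-factor >0.5 were accepted.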

[2] = Induction of neurite outgrowth in rat hippocampal neurons assessed as neurite total length at 125 ng/ml after 48 hrs relative to control; method in brief: as §1
[3] = Induction of neurite outgrowth in rat hippocampal neurons assessed as neurite total length at 250 ng/ml after 48 hrs relative to control; method in brief: as §1
[4] = Induction of neurite outgrowth in rat hippocampal neurons assessed as neurite total length at 31.25 ng/ml after 48 hrs relative to control; method in brief: as §1
[5] = Induction of neurite outgrowth in rat hippocampal neurons assessed as neurite total length at 62.5 ng/ml after 48 hrs relative to control; method in brief: as §1
[6] = Induction of neurite outgrowth in rat hippocampal neurons assessed as neurite total length at 15.625 ng/ml after 48 hrs relative to control; method in brief: as §1
[7] = Induction of neurite outgrowth in rat hippocampal neurons assessed as neurite total length after 48 hrs
Method in brief: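 Dissociated E18 rat hippocampal neurons were seeded on PDL-coated plates at 1800 cells/well in NbActive4 and allowed to adhere 2 h. Compounds were prediluted in medium at 4× final and added, then cells were grown 48 h (2 DIV). Wells were fixed, immunostained for βIII-tubulin and imaged by automated tracing. ED200% and ED300% values were linearly interpolated from dose-response curves of mean neurite total length.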

SMILES	Activity [1]	Activity [2]	Activity [3]	Activity [4]	Activity [5]	Activity [6]	ED200 [7]	ED300 [7]
CCC(C)CC1=N[C@@H](CCCCN2C[C@@H](C)N(CCC3CCC(C)CC3)C2=S)CN1 (some centres undefined)	293.6%	166.2%	266.7%	134.9%	150%	97.33%	–	–
CC(C)CCCCN1C(=S)N(CCCC[C@H]2CNC(CCCCc3ccccc3)=N2)C[C@H]1c1ccccc1	225.1%	259.1%	253.9%	170.2%	172.4%	113.8%	–	–
CC(C)C[C@@H]1CN(CCCC[C@H]2CNC(C3CCCC3)=N2)C(=S)N1CC1CCC(C)CC1 (some centres undefined)	263%	311.6%	238.5%	255.4%	253.6%	169.9%	4 nM	25 nM
CC(C)CCCCN1C(=S)N(CCCC[C@H]2CNC(CC3CCCC3)=N2)C[C@H]1C	323.7%	213.9%	264.8%	137.9%	175.9%	113.8%	–	–
CC1CCC(CN2C(=S)N(CCCC[C@H]3CNC(C4CCCC4)=N3)C[C@H]2C)CC1 (some centres undefined)	322.3%	230.7%	257.3%	128.3%	168.1%	94.61%	130 nM	282 nM
CC1CCC(CN2C(=S)N(CCCC[C@H]3CNC(CCCc4ccccc4)=N3)C[C@H]2c2ccccc2)CC1 (some centres undefined)	221.2261%	269.1%	244.7%	174.3%	237.5%	184.9%	17 nM	>471 nM
C[C@@H]1CN(CCCC[C@H]2CNC(CCCCc3ccccc3)=N2)C(=S)N1CCCC1CCCCC1	242.7%	209.7%	246.6%	122.1%	122%	100.8%	–	–
CCC(C)CC1=N[C@@H](CCCCN2C[C@@H](CC(C)C)N(CCCCC(C)C)C2=S)CN1 (some centres undefined)	239.5%	254%	258.7%	179.8%	222.6%	122.8%	–	–
CC(C)C[C@@H]1CN(CCCC[C@H]2CNC(C3CCCC3)=N2)C(=S)N1CCC1CCCCC1	248.7%	282.9%	277.2%	256.5%	271%	194.9%	4 nM	>543 nM
CC(C)C[C@@H]1CN(CCCC[C@H]2CNC(CCCc3ccccc3)=N2)C(=S)N1CC1CCC(C)CC1 (some centres undefined)	224.4%	256.9%	240%	197%	246.7%	144.9%	25 nM	461 nM
C[C@@H]1CN(CCCC[C@H]2CNC(CC3CCCC3)=N2)C(=S)N1CCCC1CCCCC1	304.4%	250.7%	245.7679%	157.6%	188%	104.7%	–	–
S=C1N(CCCC[C@H]2CNC(C3CCCC3)=N2)C[C@@H](c2ccccc2)N1CCC1CCCCC1	185.9%	261.9%	232.4%	251.5%	260.5%	182.3%	7 nM	91 nM
CC(C)C[C@@H]1CN(CCCC[C@H]2CNC(CCCCc3ccccc3)=N2)C(=S)N1CCCC1CCCCC1	246.8%	200.8%	267.3%	135.5%	199.3%	114%	–	–
CCC(C)CC1=N[C@@H](CCCCN2C[C@@H](CC(C)C)N(CCCC3CCCCC3)C2=S)CN1 (some centres undefined)	264.0755%	252.9%	253.1%	178.9%	261.9%	158.9%	–	–
CC1CCC(CN2C(=S)N(CCCC[C@H]3CNC(C4CCCC4)=N3)C[C@H]2c2ccccc2)CC1 (some centres undefined)	229.6%	286.2%	270.8%	271.9%	305.6%	251%	2 nM	>520 nM
CCC(C)CC1=N[C@@H](CCCCN2C[C@@H](c3ccccc3)N(CCCC3CCCCC3)C2=S)CN1 (some centres undefined)	228.1%	245.5%	221.9%	200.8%	257.2%	139%	–	–
CCC(C)C1=N[C@@H](CCCCN2C[C@@H](c3ccccc3)N(CC3CCC(C)CC3)C2=S)CN1 (some centres undefined)	279.8%	301.9%	255.9%	256.2%	296.7%	190%	5 nM	54 nM
CCC(C)CC1=N[C@@H](CCCCN2C[C@@H](c3ccccc3)N(CCCCC(C)C)C2=S)CN1 (some centres undefined)	276.3%	263.7%	265.8%	179.4%	252.8%	121.4%	–	–
CCC(C)C1=N[C@@H](CCCCN2C[C@@H](CC(C)C)N(CC3CCC(C)CC3)C2=S)CN1 (some centres undefined)	264.4%	268.2%	236%	216.3%	253.6%	131.1%	10 nM	53 nM
CC1CCC(CCN2C(=S)N(CCCC[C@H]3CNC(CCCCc4ccccc4)=N3)C[C@H]2C)CC1 (some centres undefined)	296.9%	70.33%	237.6%	101.9%	117.7%	88.36%	–	–
CCC(C)CC1=N[C@@H](CCCCN2C[C@@H](C)N(CCCCC(C)C)C2=S)CN1 (some centres undefined)	323.0821%	169.1%	209.2%	115.6%	155%	92.45%	–	–
CC(C)CCCCN1C(=S)N(CCCC[C@H]2CNC(CC3CCCC3)=N2)C[C@H]1c1ccccc1	273%	249.2%	277.9%	234.3%	279.6%	173.9%	–	–
S=C1N(CCCC[C@H]2CNC(CCCCc3ccccc3)=N2)C[C@@H](c2ccccc2)N1CCCC1CCCCC1	183.5%	254.2%	221.8%	208.9%	251.6%	143.7%	–	–
CC(C)CCCCN1C(=S)N(CCCC[C@H]2CNC(CCCCc3ccccc3)=N2)C[C@H]1CC(C)C	239.9%	237.1%	265.6%	145.3%	194.1%	127.4%	–	–
CC(C)CCCCN1C(=S)N(CCCC[C@H]2CNC(CCCCc3ccccc3)=N2)C[C@H]1C	346.7%	160.4%	257.3265%	100.5%	124.2%	116.4%	–	–
CCC(C)CC1=N[C@@H](CCCCN2C[C@@H](C)N(CCCC3CCCCC3)C2=S)CN1 (some centres undefined)	357.5%	196.1%	246.1%	121.4%	142.6%	102.3%	–	–
